Measurements as given in ChEMBL document CHEMBL5329183, “Naphthylthiazoles: a class of broad-spectrum antifungals” (RSC Med Chem, 2023).

What was measured:
Type in all cases: ADME, organism-based
[1] = Half life in Sprague-Dawley rat at 25 mg/kg, po administered as single dose by LC/MS/MS analysis; conditions: in vivo
Method in brief: (§1)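 Male naïve Sprague–Dawley rats (n=3) received a single 25 mg kg−1 oral gavage dose in 5% ethanol/45% PEG 400/50% water. EDTA-K2 blood was sampled over 24 h post-dose. Plasma levels were measured by LC/MS/MS after acetonitrile protein precipitation, and parameters came from two-compartment analysis.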

[2] = Tmax in Sprague-Dawley rat at 25 mg/kg, po administered as single dose by LC/MS/MS analysis; conditions: in vivo
Method in brief: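 Male naïve Sprague–Dawley rats (n = 3) received a single 25 mg kg−1 dose by oral gavage in 5% ethanol/45% PEG 400/50% water. EDTA-K2 blood was sampled over 24 h. Plasma levels were measured by LC/MS/MS after acetonitrile protein precipitation, and parameters came from two-compartment analysis.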

[3] = Plasma concentration in Sprague-Dawley rat at 25 mg/kg, po administered as single dose and measured for 18 hrs by LC/MS/MS analysis; method in brief: as §1

Q: With `Cc1nc(-c2ccc3ccccc3c2)sc1-c1nnc(N[C@@H]2CCCC[C@H]2N)o1` (relative stereo) as the molecule, how does the half-life [1] read?
A: 3.6 h

Q: What about the Tmax [2] of the same molecule?
A: 3 h

Q: What about the concentration at 18 h [3] of the same molecule?
A: 1000 ng/mL
